Test results from ChEMBL document CHEMBL3272089, “Synthesis and antitumor activity of dihydro-5-azacytidine, a hydrolytically stable analogue of 5-azacytidine” (J Med Chem, 1977).

Experiments:
P388 [1] = assay: Antitumor activity against mouse P388 cells allografted in ip dosed mouse assessed as increase in life span at optimal dose administered qd from day 1 to day 9 post tumor implantation relative to control; format: functional
L1210 [2] = assay: Antitumor activity against mouse L1210 cells allografted in po dosed mouse assessed as change in body weight at optimal dose administered qd from day 1 to day 9 post tumor implantation measured on day 5 relative to control; format: functional
Method in brief: (§1)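 Mice bearing tumour cells implanted ip (intracerebrally in the IC-L1210 system) got compound in 0.9% saline ip on the stated schedule, or orally to nonfasting animals in the PO-L1210 system. Day-1 dosing, per day, or every 6 h counted from implantation. The value is the difference in average body weight change (g) on day 5 between the optimal-dose group (T) and controls (C).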

B16 [3] = assay: Antitumor activity against mouse B16 cells allografted in ip dosed mouse assessed as increase in life span at optimal dose administered qd from day 1 to day 9 post tumor implantation relative to control; format: functional
L1210 [4] = assay: Antitumor activity against mouse L1210 cells allografted in ip dosed mouse assessed as increase in life span at optimal dose administered qd from day 1 to day 9 post intracerebral tumor implantation relative to control; format: functional
Method in brief: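 L1210 cells implanted intracerebrally in mice. Drug given ip in 0.9% saline, dose-response in twofold dose steps (mg/kg per injection). Antitumor effect as % increase in life-span over untreated controls at the optimal dose. Test minus control body-weight change recorded on day 5.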

L1210 [5] = assay: Antitumor activity against mouse L1210 cells allografted in po dosed mouse assessed as increase in life span at optimal dose administered qd from day 1 to day 9 post tumor implantation relative to control; format: functional
Method in brief: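 Mice bearing ip-implanted L1210 were dosed orally, nonfasting, with compound in 0.9% saline. Dose-response in twofold steps, mg/kg per dose. % ILS relative to untreated controls at the optimal dose. Weight change (test minus control) on day 5.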

B16 [6] = assay: Antitumor activity against mouse B16 cells allografted in ip dosed mouse assessed as change in body weight at optimal dose administered qd from day 1 to day 9 post tumor implantation measured on day 5 relative to control; format: functional; method in brief: as §1
Mus musculus [7] = assay: Toxicity in ip dosed mouse allografted with mouse L1210 cells assessed as dose required for optimal activity administered qd from day 1 to day 9 post tumor implantation; format: organism-based; conditions: in vivo
Method in brief: (§2)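 Tumour cells were implanted ip (intracerebrally for IC-L1210), with the compound given in 0.9% saline ip, or orally to nonfasting mice in PO-L1210. Dose–response series each halved the preceding dose, expressed as mg/kg per injection. Activity was read as % increase in life-span (% ILS) over untreated controls, and from this the minimum, optimal and maximum active doses were taken.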

Mus musculus [8] = assay: Toxicity in ip dosed mouse allografted with mouse P388 cells assessed as dose required for optimal activity administered qd from day 1 to day 9 post tumor implantation; format: organism-based; conditions: in vivo; method in brief: as §2
Mus musculus [9] = assay: Toxicity in ip dosed mouse allografted with mouse B16 cells assessed as dose required for optimal activity administered qd from day 1 to day 9 post tumor implantation; format: organism-based; conditions: in vivo; method in brief: as §2
L1210 [10] = assay: Antitumor activity against mouse L1210 cells allografted in ip dosed mouse assessed as change in body weight at optimal dose administered qd on day 1, 5 and 9 post tumor implantation measured on day 5 relative to control; format: functional; method in brief: as §1
L1210 [11] = assay: Antitumor activity against mouse L1210 cells allografted in ip dosed mouse assessed as change in body weight at optimal dose administered qd on day 1 post tumor implantation measured on day 5 relative to control; format: functional; method in brief: as §1
P388 [12] = assay: Antitumor activity against mouse P388 cells allografted in ip dosed mouse assessed as dose required for maximal activity administered qd from day 1 to day 9 post tumor implantation; format: functional; method in brief: as §2
L1210 [13] = assay: Antitumor activity against mouse L1210 cells allografted in ip dosed mouse assessed as change in body weight at optimal dose administered qd from day 1 to day 9 post intracerebral tumor implantation measured on day 5 relative to control; format: functional; method in brief: as §1
Mus musculus [14] = assay: Toxicity in ip dosed mouse allografted with mouse L1210 cells assessed as dose required for optimal activity administered qd from day 1 to day 9 post intracerebral tumor implantation; format: organism-based; conditions: in vivo; method in brief: as §2
L1210 [15] = assay: Antitumor activity against mouse L1210 cells allografted in ip dosed mouse assessed as increase in life span at optimal dose administered every 6 hrs on day 1, 5 and 9 post tumor implantation relative to control; format: functional
Method in brief: (§3)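 L1210 leukemia cells implanted ip in mice. Drug given ip in 0.9% saline: day 1 only (QD1); days 1, 5, 9 (Q4D); every 6 h on days 1, 5, 9 (Q4D(Q6H)); or days 1-9 (QD1-9). Dose-response run in twofold steps, dose in mg/kg per injection. % ILS versus untreated controls at the optimal dose. Toxicity taken as test minus control body-weight change on day 5.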

L1210 [16] = assay: Antitumor activity against mouse L1210 cells allografted in ip dosed mouse assessed as dose required for minimal activity administered every 6 hrs on day 1, 5 and 9 post tumor implantation; format: functional; conditions: read-out: MED; method in brief: as §2
L1210 [17] = assay: Antitumor activity against mouse L1210 cells allografted in ip dosed mouse assessed as dose required for maximal activity administered qd on day 1, 5 and 9 post tumor implantation; format: functional; method in brief: as §2
[18] = Therapeutic index, ratio of toxicity in ip dosed mouse allografted with mouse L1210 cells assessed as highest dose required for 40% increase in life span to antitumor activity against mouse L1210 cells allografted in ip dosed mouse assessed as lowest dose required for 40% increase in life span; format: organism-based; conditions: in vivo, read-out: TI
Method in brief: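 L1210 cells implanted ip in mice. Drug in 0.9% saline given ip once daily on days 1-9 (QD1-9), dose-response with each dose half of the next higher. % ILS measured against untreated controls. Dose-response data were pooled from five QD1-9 experiments. TI = highest dose giving 40% ILS ÷ lowest dose giving 40% ILS.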

L1210 [19] = assay: Antitumor activity against mouse L1210 cells allografted in ip dosed mouse assessed as increase in life span at optimal dose administered qd from day 1 to day 9 post tumor implantation relative to control; format: functional; method in brief: as §3
L1210 [20] = assay: Antitumor activity against mouse L1210 cells allografted in ip dosed mouse assessed as dose required for maximal activity administered qd on day 1 post tumor implantation; format: functional; method in brief: as §2
L1210 [21] = assay: Antitumor activity against mouse L1210 cells allografted in ip dosed mouse assessed as dose required for maximal activity administered qd from day 1 to day 9 post intracerebral tumor implantation; format: functional; method in brief: as §2
L1210 [22] = assay: Antitumor activity against mouse L1210 cells allografted in ip dosed mouse assessed as dose required for maximal activity administered every 6 hrs on day 1, 5 and 9 post tumor implantation; format: functional; method in brief: as §2
Mus musculus [23] = assay: Toxicity in po dosed mouse allografted with mouse L1210 cells assessed as dose required for optimal activity administered qd from day 1 to day 9 post tumor implantation; format: organism-based; conditions: in vivo; method in brief: as §2
L1210 [24] = assay: Antitumor activity against mouse L1210 cells allografted in po dosed mouse assessed as dose required for minimal activity administered qd from day 1 to day 9 post tumor implantation; format: functional; conditions: read-out: MED; method in brief: as §2
L1210 [25] = assay: Antitumor activity against mouse L1210 cells allografted in ip dosed mouse assessed as dose required for minimal activity administered qd from day 1 to day 9 post intracerebral tumor implantation; format: functional; conditions: read-out: MED; method in brief: as §2
L1210 [26] = assay: Antitumor activity against mouse L1210 cells allografted in ip dosed mouse assessed as change in body weight at optimal dose administered qd from day 1 to day 9 post tumor implantation measured on day 5 relative to control; format: functional; method in brief: as §1
L1210 [27] = assay: Antitumor activity against mouse L1210 cells allografted in ip dosed mouse assessed as increase in life span at optimal dose administered qd on day 1, 5 and 9 post tumor implantation relative to control; format: functional; method in brief: as §3

Row | SMILES | ILS (P388 [1]) | Activity (L1210 [2]) | ILS (B16 [3]) | ILS (L1210 [4]) | ILS (L1210 [5]) | Activity (B16 [6]) | Activity (Mus musculus [7]) | Activity (Mus musculus [8]) | Activity (Mus musculus [9]) | Activity (L1210 [10]) | Activity (L1210 [11]) | MAD (P388 [12]) | Activity (L1210 [13]) | Activity (Mus musculus [14]) | ILS (L1210 [15]) | minimal effective dose (L1210 [16]) | MAD (L1210 [17]) | selectivity ratio [18] | ILS (L1210 [19]) | MAD (L1210 [20]) | other results
1 | Cl.NC1=NC(=O)N([C@@H]2O[C@H](CO)[C@@H](O)[C@H]2O)CN1 | 85% | -4.4 g | 19% | 46% | 50% | -3.3 g | 100 mg/kg | 100 mg/kg | 100 mg/kg | -4.3 g | -3.1 g | 200 mg/kg | -1.9 g | 100 mg/kg | 68% | 9.4 mg/kg | 600 mg/kg | 40 | 116% | 1600 mg/kg | MAD (L1210 [21]): 100 mg/kg; MAD (L1210 [22]): 150 mg/kg; Activity (Mus musculus [23]): 400 mg/kg; minimal effective dose (L1210 [24]): 200 mg/kg; minimal effective dose (L1210 [25]): 25 mg/kg; Activity (L1210 [26]): -3.9 g; ILS (L1210 [27]): 96%
2 | Nc1ncn([C@@H]2O[C@H](CO)[C@@H](O)[C@H]2O)c(=O)n1 [AZACITIDINE] | 127% | -4.1 g | 20% | 28% | 24% | 1.5 g | 3 mg/kg | 3 mg/kg | 3 mg/kg | -1.5 g | -3.8 g | 3 mg/kg | -0.5 g | 0.75 mg/kg | 126% | 1.25 mg/kg | 20 mg/kg | 14 | 128% | 100 mg/kg | MAD (L1210 [21]): 0.75 mg/kg; MAD (L1210 [22]): 5 mg/kg; Activity (Mus musculus [23]): 12.5 mg/kg; minimal effective dose (L1210 [24]): 1.56 mg/kg; minimal effective dose (L1210 [25]): 0.75 mg/kg; Activity (L1210 [26]): -3 g; ILS (L1210 [27]): 94%
